# Test results published in ChEMBL document CHEMBL1914291, “Ptilomycalin A inhibits laccase and melanization in Cryptococcus neoformans” (Bioorg Med Chem, 2011).
# Activity calls are given as the source filed them. The calls are words filed in the database; no cut-off is given here.
# Experiments:
# Cryptococcus gattii [1] = assay: Antifungal activity in Cryptococcus neoformans var. gattii assessed as clear halo diameter at 20 ug after 6 to 8 days by halo assay in presence of L-dopa; type: functional, Cryptococcus bacillisporus; details: read-out: DIZ
# Summary of the method: (§1)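 Paper-disk diffusion halo assay on lawns of C. neoformans (MAT α; var. grubii H99 serotype A, var. gattii serotype B) in defined minimal medium agar with 1 mM catecholamine (L-dopa, dopamine or epinephrine). Compounds were dissolved in DMSO and applied to 6.5 mm disks, which were dried 3 h at RT. Plates were incubated at 30 °C for 6–8 days and the clear halo diameter was measured in mm.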
# Cryptococcus neoformans [2] = assay: Antifungal activity in Cryptococcus neoformans var. grubii assessed as clear halo diameter at 20 ug after 6 to 8 days by halo assay in presence of dopamine; type: functional; details: read-out: DIZ; summary of the method: as §1
# Cryptococcus neoformans [3] = assay: Antifungal activity in Cryptococcus neoformans var. grubii assessed as clear halo diameter at 20 ug after 6 to 8 days by halo assay in presence of epinephrine; type: functional; details: read-out: DIZ; summary of the method: as §1
# Cryptococcus neoformans [4] = assay: Antifungal activity in Cryptococcus neoformans var. grubii assessed as clear halo diameter at 20 ug after 6 to 8 days by halo assay in presence of L-dopa; type: functional; details: read-out: DIZ; summary of the method: as §1
# Cryptococcus gattii [5] = assay: Antifungal activity in Cryptococcus neoformans var. gattii assessed as clear halo diameter at 20 ug after 6 to 8 days by halo assay in presence of dopamine; type: functional, Cryptococcus bacillisporus; details: read-out: DIZ; summary of the method: as §1
# Cryptococcus gattii [6] = assay: Antifungal activity in Cryptococcus neoformans var. gattii assessed as clear halo diameter at 2 ug after 6 days by halo assay in presence of 1 mM L-dopa; type: functional, Cryptococcus bacillisporus; summary of the method: as §1
# Cryptococcus neoformans [7] = assay: Antimelanogenic activity in non-melanized Cryptococcus neoformans var. grubii assessed as inhibition of pigmentation at 0.0625 ug/mL after 10 days by microtiter plate assay in presence of 1 mM catecholamine; type: functional
# Summary of the method: (§2)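 Overnight non-melanized culture diluted in fresh defined minimal medium to OD about 0.010–0.020. Cells were exposed to compound from DMSO stock in microtiter wells containing 1 mM catecholamine (epinephrine, dopamine or L-dopa) and grown 10 days at 30 °C. Melanization/pigmentation was scored visually against cell-only and DMSO controls.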
# Cryptococcus neoformans [8] = assay: Antifungal activity in Cryptococcus neoformans var. grubii assessed as clear halo diameter at 2 ug after 6 days by halo assay in presence of 1 mM L-dopa; type: functional; summary of the method: as §1
# Cryptococcus gattii [9] = assay: Antifungal activity in Cryptococcus neoformans var. gattii assessed as clear halo diameter at 20 ug after 6 to 8 days by halo assay in presence of epinephrine; type: functional, Cryptococcus bacillisporus; details: read-out: DIZ; summary of the method: as §1
# Cryptococcus neoformans [10] = assay: Antimelanogenic activity in non-melanized Cryptococcus neoformans var. grubii assessed as inhibition of pigmentation at 0.5 ug/mL after 10 days by microtiter plate assay in presence of 1 mM catecholamine; type: functional; summary of the method: as §2
# Laccase [11] = target: T1, Laccase (Trametes versicolor, UniProt O94222); assay: Inhibition of Trametes versicolor laccase assessed as production of dopachrome using 200 uM dopamine as substrate preincubated for 30 mins before substrate addition
# T1 sequence (O94222 whole entry): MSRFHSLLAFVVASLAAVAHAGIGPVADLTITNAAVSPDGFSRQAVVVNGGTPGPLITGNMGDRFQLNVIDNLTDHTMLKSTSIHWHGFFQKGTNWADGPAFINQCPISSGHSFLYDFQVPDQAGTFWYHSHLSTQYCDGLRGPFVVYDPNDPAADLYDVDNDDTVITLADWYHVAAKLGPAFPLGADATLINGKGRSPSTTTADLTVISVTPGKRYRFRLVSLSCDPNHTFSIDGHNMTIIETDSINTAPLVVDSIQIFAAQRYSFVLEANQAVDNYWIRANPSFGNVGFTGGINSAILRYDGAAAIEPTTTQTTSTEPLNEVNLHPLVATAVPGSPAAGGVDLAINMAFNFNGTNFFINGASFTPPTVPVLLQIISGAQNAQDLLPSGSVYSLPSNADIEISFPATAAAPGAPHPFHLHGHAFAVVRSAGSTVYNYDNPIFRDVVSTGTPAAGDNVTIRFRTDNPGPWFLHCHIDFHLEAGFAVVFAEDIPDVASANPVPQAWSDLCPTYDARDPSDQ
# Summary of the method: (§3)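 Cell-free assay with purified Trametes versicolor laccase. Inhibitor (0–1 mM range) is preincubated with the enzyme for 30 min before substrate is added. Substrates are epinephrine 100 μM, dopamine 200 μM or L-dopa 300 μM. Dopachrome formation is monitored colorimetrically at 480 nm. IC50 is taken from dose-response curves, mean of two experiments with SE; NaN3 is the positive control.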
# [12] = Inhibition of laccase in Cryptococcus neoformans var. grubii assessed as production of dopachrome using 100 uM epinephrine as substrate preincubated for 30 mins before substrate addition
# Summary of the method: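 Whole-cell laccase assay. C. neoformans var. grubii is grown in asparagine salts without glucose to raise laccase, then permeabilized with toluene-ethanol (1:4). Inhibitor (0–1 mM range) is preincubated for 30 min before adding 100 μM epinephrine. Dopachrome is read at 480 nm. IC50 is the mean of two experiments with SE; NaN3 is the positive control.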
# Laccase [13] = target: T1, Laccase; assay: Inhibition of Trametes versicolor laccase assessed as production of dopachrome using 100 uM epinephrine as substrate preincubated for 30 mins before substrate addition; summary of the method: as §3
# Laccase [14] = target: T1, Laccase; assay: Inhibition of Trametes versicolor laccase assessed as production of dopachrome using 300 uM L-dopa as substrate preincubated for 30 mins before substrate addition; summary of the method: as §3
# Cryptococcus neoformans [15] = assay: Antimelanogenic activity in non-melanized Cryptococcus neoformans var. grubii assessed as onset day of melanization at 2 uM by drop test assay in presence of 1 mM L-dopa (reference value: 6 days); type: functional
# Summary of the method: (§4)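 Drop test. C. neoformans culture at 10^7 cells/mL is dosed with compound at 0, 0.06, 0.2, 0.6 and 2 μM. It is dropped onto defined minimal medium plates with 1 mM L-dopa and incubated at 30 °C until melanization occurs. The read-out is the onset day of melanization.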
# Cryptococcus neoformans [16] = assay: Antimelanogenic activity in non-melanized Cryptococcus neoformans var. grubii assessed as onset day of melanization at 0.6 uM by drop test assay in presence of 1 mM L-dopa (reference value: 6 days); type: functional; summary of the method: as §4
# Cryptococcus neoformans [17] = assay: Antimelanogenic activity in non-melanized Cryptococcus neoformans var. grubii assessed as onset day of melanization at 0.06 uM by drop test assay in presence of 1 mM L-dopa (reference value: 6 days); type: functional; summary of the method: as §4
# Cryptococcus neoformans [18] = assay: Antimelanogenic activity in Cryptococcus neoformans var. grubii assessed as halo diameter surrounded by non-melanized cells at 10 ug after 6 days by halo assay in presence of 1 mM L-dopa; type: functional
# Summary of the method: (§5)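 Paper-disk diffusion halo assay on a lawn of C. neoformans (MAT α; var. grubii H99 serotype A, var. gattii serotype B). Medium is defined minimal medium agar with 1 mM catecholamine (L-dopa, dopamine or epinephrine). Compound is delivered from DMSO stock onto 6.5 mm disks, which are dried 3 h at RT. Incubation is 30 °C for 6–8 days. The read-out is halo diameter (mm), with the halo checked for non-melanized cells.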
# Cryptococcus neoformans [19] = assay: Antimelanogenic activity in Cryptococcus neoformans var. grubii assessed as halo diameter surrounded by non-melanized cells at 20 ug after 6 to 8 days by halo assay in presence of L-dopa; type: functional; details: read-out: DIZ; summary of the method: as §5
# Cryptococcus neoformans [20] = assay: Antimelanogenic activity in Cryptococcus neoformans var. grubii assessed as halo diameter surrounded by non-melanized cells at 20 ug after 6 to 8 days by halo assay in presence of epinephrine; type: functional; details: read-out: DIZ; summary of the method: as §5
# Cryptococcus neoformans [21] = assay: Antimelanogenic activity in non-melanized Cryptococcus neoformans var. grubii assessed as delay of melanization by drop test assay in presence of 1 mM L-dopa; type: functional; summary of the method: as §4
# [22] = tested on: Human immunodeficiency virus; assay: Inhibition of DNA polymerase activity of HIV reverse transcriptase at 10 uM
# Cryptococcus neoformans [23] = assay: Antimelanogenic activity in non-melanized Cryptococcus neoformans var. grubii assessed as inhibition of pigmentation at 0.8 ug/mL after 21 days by microtiter plate assay in presence of 1 mM catecholamine; type: functional
# Summary of the method: (§6)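 Broth assay in microtiter plates. An overnight culture of non-melanized C. neoformans var. grubii is diluted in fresh defined minimal medium to OD about 0.010–0.020. It is exposed to single sublethal concentrations (from DMSO; cells/DMSO control) in medium with 1 mM catecholamine (epinephrine, dopamine or L-dopa) at 30 °C. Pigmentation is scored visually at 10 days, with an additional check at 21 days.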
# Cryptococcus gattii [24] = assay: Antimelanogenic activity in Cryptococcus neoformans var. gattii assessed as halo diameter surrounded by non-melanized cells at 20 ug after 6 to 8 days by halo assay in presence of L-dopa; type: functional, Cryptococcus bacillisporus; details: read-out: DIZ; summary of the method: as §5
# Cryptococcus neoformans [25] = assay: Antimelanogenic activity in non-melanized Cryptococcus neoformans var. grubii assessed as inhibition of pigmentation at 0.8 ug/mL after 10 days by microtiter plate assay in presence of 1 mM catecholamine; type: functional; summary of the method: as §6
# Cryptococcus gattii [26] = assay: Antimelanogenic activity in Cryptococcus neoformans var. gattii assessed as halo diameter surrounded by non-melanized cells at 10 ug after 6 days by halo assay in presence of 1 mM L-dopa; type: functional, Cryptococcus bacillisporus; summary of the method: as §5
# Cryptococcus gattii [27] = assay: Antimelanogenic activity in Cryptococcus neoformans var. gattii assessed as halo diameter surrounded by non-melanized cells at 20 ug after 6 to 8 days by halo assay in presence of epinephrine; type: functional, Cryptococcus bacillisporus; details: read-out: DIZ; summary of the method: as §5
# Cryptococcus neoformans [28] = assay: Antimelanogenic activity in Cryptococcus neoformans var. grubii assessed as halo diameter surrounded by non-melanized cells at 20 ug after 6 to 8 days by halo assay in presence of dopamine; type: functional; details: read-out: DIZ; summary of the method: as §5
# Cryptococcus gattii [29] = assay: Antimelanogenic activity in Cryptococcus neoformans var. gattii assessed as halo diameter surrounded by non-melanized cells at 20 ug after 6 to 8 days by halo assay in presence of dopamine; type: functional, Cryptococcus bacillisporus; details: read-out: DIZ; summary of the method: as §5
# Cryptococcus neoformans [30] = assay: Antimelanogenic activity in non-melanized Cryptococcus neoformans var. grubii assessed as inhibition of pigmentation at 200 ug/mL after 10 days by microtiter plate assay in presence of 1 mM catecholamine; type: functional; summary of the method: as §6
compound,measurement,setting,value
C[C@@H]1[C@H](O)[C@@H](C)/C=C/C=C/C=C/C=C/C=C/C=C/C=C/[C@H](O[C@@H]2O[C@H](C)[C@@H](O)[C@H](N)[C@@H]2O)C[C@@H]2O[C@](O)(C[C@@H](O)C[C@@H](O)[C@H](O)CC[C@@H](O)C[C@@H](O)CC(=O)O[C@H]1C)C[C@H](O)[C@H]2C(=O)O [AMPHOTERICIN B],zone of inhibition at 20 µg/disc,Cryptococcus gattii [1],17 mm
same,zone of inhibition at 20 µg/disc,Cryptococcus neoformans [2],18 mm
same,zone of inhibition at 20 µg/disc,Cryptococcus neoformans [3],18 mm
same,zone of inhibition at 20 µg/disc,Cryptococcus neoformans [4],21 mm
same,zone of inhibition at 20 µg/disc,Cryptococcus gattii [5],22 mm
same,diameter of the inhibition zone (DIZ),Cryptococcus gattii [6],10 mm
same,Activity,Cryptococcus neoformans [7],inactive
same,diameter of the inhibition zone (DIZ),Cryptococcus neoformans [8],15.5 mm
same,zone of inhibition at 20 µg/disc,Cryptococcus gattii [9],18 mm
Clc1ccc(COC(Cn2ccnc2)c2ccc(Cl)cc2Cl)c(Cl)c1 (centres undefined),Activity,Cryptococcus neoformans [10],inactive
[N-]=[N+]=[N-] [SODIUM AZIDE],IC50,Laccase [11],257 µM
same,IC50,[12],329 µM
same,IC50,Laccase [13],263 µM
same,IC50,Laccase [14],279 µM
CC[C@H]1CCCC[C@@]2(C[C@@H]3CC[C@@H]4[C@H](C(=O)OCCCCCCCCCCCCCCCC(=O)N(CCCN)CCCCN)[C@]5(CCC[C@@H](C)O5)NC(=[N+]34)N2)O1.[Cl-] [PTILOMYCALIN A],Time,Cryptococcus neoformans [15],25 days
same,Time,Cryptococcus neoformans [16],20 days
same,IC50,Laccase [11],4.9 µM
same,Time,Cryptococcus neoformans [17],9 days
same,diameter of the inhibition zone (DIZ),Cryptococcus neoformans [18],13.5 mm
same,zone of inhibition at 20 µg/disc,Cryptococcus neoformans [19],17 mm
same,IC50,[12],7.3 µM
same,zone of inhibition at 20 µg/disc,Cryptococcus neoformans [20],12 mm
same,Activity,Cryptococcus neoformans [21],Dose-dependent effect
same,inhibition,[22],60%
same,Activity,Cryptococcus neoformans [23],Active
same,zone of inhibition at 20 µg/disc,Cryptococcus gattii [24],17 mm
same,Activity,Cryptococcus neoformans [25],Active
same,diameter of the inhibition zone (DIZ),Cryptococcus gattii [26],9.5 mm
same,zone of inhibition at 20 µg/disc,Cryptococcus gattii [27],12 mm
same,zone of inhibition at 20 µg/disc,Cryptococcus neoformans [28],15 mm
same,IC50,Laccase [13],4.7 µM
same,zone of inhibition at 20 µg/disc,Cryptococcus gattii [29],18 mm
same,IC50,Laccase [14],5.8 µM
O=C(O)CNCP(=O)(O)O,Activity,Cryptococcus neoformans [30],inactive
